From ChEMBL document CHEMBL5661979, “Pharmacological inhibition of BMK1 suppresses tumor growth through promyelocytic leukemia protein” (Cancer Cell, 2010)
Activity calls are given as the source filed them. No cut-off for these calls is given here.

Legend:
[1] = biological target: Serine/threonine-protein kinase SMG1 (Homo sapiens, UniProt Q96Q15); assay: Inhibition of SMG1 in human HeLa cells lysate pre incubated for 15 mins followed by ATP acyl phosphate probe addition and measured after 10 mins by LC-MS/MS analysis; type: subcellular
Activated CDC42 kinase 1 = Activated CDC42 kinase 1 (Homo sapiens, UniProt Q07912); assay: Inhibition of ACK1 in human HeLa cells lysate pre incubated for 15 mins followed by ADP acyl phosphate probe addition and measured after 10 mins by LC-MS/MS analysis; type: subcellular
In short: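 HeLa cell lysate (5 mg/mL total protein) preincubated 15 min with inhibitor at 50, 10, 2, 0.8 and 0 μM, then ATP or ADP acylphosphate probe added (5 μM final) for 10 min. Reaction stopped with urea, then targeted LC-MS/MS. Up to four fragment ions per kinase peptide-probe conjugate were used. % inhibition was taken versus untreated lysate. Run in duplicate.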

[2] = biological target: Serine/threonine-protein kinase ULK2 (Homo sapiens, UniProt Q8IYT8); assay: Inhibition of ULK2 in human HeLa cells lysate pre incubated for 15 mins followed by ADP acyl phosphate probe addition and measured after 10 mins by LC-MS/MS analysis; type: subcellular
Serine/threonine-protein kinase ULK2, sequence (Q8IYT8 whole entry): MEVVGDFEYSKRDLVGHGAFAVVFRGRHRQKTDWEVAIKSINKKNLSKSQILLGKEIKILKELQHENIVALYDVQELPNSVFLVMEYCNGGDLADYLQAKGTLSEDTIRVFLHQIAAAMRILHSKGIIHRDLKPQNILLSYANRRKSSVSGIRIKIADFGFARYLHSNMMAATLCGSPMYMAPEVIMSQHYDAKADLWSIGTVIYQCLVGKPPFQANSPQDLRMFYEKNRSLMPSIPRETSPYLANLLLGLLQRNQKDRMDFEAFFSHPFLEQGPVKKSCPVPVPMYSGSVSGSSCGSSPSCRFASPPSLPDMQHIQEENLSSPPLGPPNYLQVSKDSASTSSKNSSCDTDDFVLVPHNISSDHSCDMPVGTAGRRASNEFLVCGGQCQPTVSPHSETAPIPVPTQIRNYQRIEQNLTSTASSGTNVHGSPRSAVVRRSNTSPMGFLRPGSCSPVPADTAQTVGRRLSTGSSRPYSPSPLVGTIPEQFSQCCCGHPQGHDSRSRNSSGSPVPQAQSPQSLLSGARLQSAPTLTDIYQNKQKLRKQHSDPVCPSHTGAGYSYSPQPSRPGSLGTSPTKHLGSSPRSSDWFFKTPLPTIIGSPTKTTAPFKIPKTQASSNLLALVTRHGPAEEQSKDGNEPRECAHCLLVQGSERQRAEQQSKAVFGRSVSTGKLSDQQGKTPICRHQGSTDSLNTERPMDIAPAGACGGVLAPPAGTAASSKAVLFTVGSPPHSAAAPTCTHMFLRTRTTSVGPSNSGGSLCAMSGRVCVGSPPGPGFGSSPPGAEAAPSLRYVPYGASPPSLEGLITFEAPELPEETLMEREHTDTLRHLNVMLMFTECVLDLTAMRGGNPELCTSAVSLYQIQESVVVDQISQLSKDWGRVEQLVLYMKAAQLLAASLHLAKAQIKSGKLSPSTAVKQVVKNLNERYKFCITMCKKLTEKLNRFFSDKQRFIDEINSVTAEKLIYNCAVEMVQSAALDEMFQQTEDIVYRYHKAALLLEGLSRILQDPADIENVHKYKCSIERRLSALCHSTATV

Focal adhesion kinase 1 = Focal adhesion kinase 1 (Homo sapiens, UniProt Q05397); assay: Inhibition of FAK in human HeLa cells lysate at 50 uM pre incubated for 15 mins followed by ADP acyl phosphate probe addition and measured after 10 mins by LC-MS/MS analysis relative to control; type: subcellular; settings: time 25.0 min
Focal adhesion kinase 1, sequence (Q05397 2-1052 limits assumed): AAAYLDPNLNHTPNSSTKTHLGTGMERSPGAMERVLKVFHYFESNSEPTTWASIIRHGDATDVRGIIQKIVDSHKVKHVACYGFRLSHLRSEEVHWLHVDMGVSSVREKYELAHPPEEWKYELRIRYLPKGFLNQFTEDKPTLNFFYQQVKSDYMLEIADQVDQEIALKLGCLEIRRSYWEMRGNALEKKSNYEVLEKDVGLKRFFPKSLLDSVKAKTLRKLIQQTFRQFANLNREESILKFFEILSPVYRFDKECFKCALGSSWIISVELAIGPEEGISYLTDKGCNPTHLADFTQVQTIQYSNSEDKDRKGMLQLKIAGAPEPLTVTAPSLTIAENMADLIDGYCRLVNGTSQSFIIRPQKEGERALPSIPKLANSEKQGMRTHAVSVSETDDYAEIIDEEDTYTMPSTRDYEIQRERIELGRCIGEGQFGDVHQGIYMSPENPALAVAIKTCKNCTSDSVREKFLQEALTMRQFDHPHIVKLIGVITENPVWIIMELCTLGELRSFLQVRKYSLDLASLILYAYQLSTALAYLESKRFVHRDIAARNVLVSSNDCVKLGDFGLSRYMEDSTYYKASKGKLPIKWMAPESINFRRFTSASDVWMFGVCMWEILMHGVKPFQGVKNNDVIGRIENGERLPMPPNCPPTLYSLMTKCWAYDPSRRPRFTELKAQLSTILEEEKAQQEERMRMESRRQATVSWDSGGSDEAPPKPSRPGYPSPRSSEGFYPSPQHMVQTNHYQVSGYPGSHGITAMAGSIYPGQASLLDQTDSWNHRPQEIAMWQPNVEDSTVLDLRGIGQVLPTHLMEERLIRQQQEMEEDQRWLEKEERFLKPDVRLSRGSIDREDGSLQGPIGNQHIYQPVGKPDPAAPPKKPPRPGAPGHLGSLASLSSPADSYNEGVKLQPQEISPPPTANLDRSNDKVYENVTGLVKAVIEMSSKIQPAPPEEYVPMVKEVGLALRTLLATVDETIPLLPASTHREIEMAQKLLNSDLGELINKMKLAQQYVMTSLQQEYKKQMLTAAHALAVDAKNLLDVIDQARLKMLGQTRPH

[3] = biological target: STE20-like serine/threonine-protein kinase (Homo sapiens, UniProt Q9H2G2); assay: Inhibition of SLK in human HeLa cells lysate at 50 uM pre incubated for 15 mins followed by ADP acyl phosphate probe addition and measured after 10 mins by LC-MS/MS analysis relative to control; type: subcellular; settings: time 25.0 min
[4] = MRT in Sprague-Dawley rat at 1 mg/kg, iv measured up to 8 hrs by LC-MS/MS analysis; type: ADME, organism-based; settings: in vivo
[5] = biological target: Ribosomal protein S6 kinase alpha-1 (Homo sapiens, UniProt Q15418); assay: Inhibition of RSK1 domain 2 K2 site in human HeLa cells lysate at 10 uM pre incubated for 15 mins followed by ADP acyl phosphate probe addition and measured after 10 mins by LC-MS/MS analysis relative to control; type: subcellular; settings: time 25.0 min
Ribosomal protein S6 kinase alpha-1, sequence (Q15418 whole entry, the tested form may be a part): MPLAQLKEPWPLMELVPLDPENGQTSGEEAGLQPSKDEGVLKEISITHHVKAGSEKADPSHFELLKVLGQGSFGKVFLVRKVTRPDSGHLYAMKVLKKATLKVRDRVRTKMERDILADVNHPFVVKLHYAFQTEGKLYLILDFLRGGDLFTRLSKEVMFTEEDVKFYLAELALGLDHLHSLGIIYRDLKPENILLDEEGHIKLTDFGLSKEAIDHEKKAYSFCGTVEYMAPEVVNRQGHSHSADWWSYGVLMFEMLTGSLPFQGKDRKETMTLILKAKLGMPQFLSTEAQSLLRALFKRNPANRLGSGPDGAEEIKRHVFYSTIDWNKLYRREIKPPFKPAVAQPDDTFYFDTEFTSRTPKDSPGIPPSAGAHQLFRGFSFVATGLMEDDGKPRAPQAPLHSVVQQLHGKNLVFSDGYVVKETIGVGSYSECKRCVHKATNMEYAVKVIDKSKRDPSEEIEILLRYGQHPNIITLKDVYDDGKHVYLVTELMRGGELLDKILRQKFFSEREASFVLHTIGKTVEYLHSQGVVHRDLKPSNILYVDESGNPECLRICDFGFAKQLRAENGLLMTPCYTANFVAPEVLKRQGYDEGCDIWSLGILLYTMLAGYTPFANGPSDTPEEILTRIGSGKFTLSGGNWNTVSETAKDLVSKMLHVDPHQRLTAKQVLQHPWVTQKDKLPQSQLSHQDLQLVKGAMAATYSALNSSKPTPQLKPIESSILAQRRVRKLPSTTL

[6] = biological target: T1, STE20-related kinase adapter protein beta (Homo sapiens) (UniProt Q9C0K7); assay: Inhibition of ALS2CR2 in human HeLa cells lysate at 10 uM pre incubated for 15 mins followed by ADP acyl phosphate probe addition and measured after 10 mins by LC-MS/MS analysis relative to control; type: subcellular; settings: time 25.0 min
T1 sequence (whole entry): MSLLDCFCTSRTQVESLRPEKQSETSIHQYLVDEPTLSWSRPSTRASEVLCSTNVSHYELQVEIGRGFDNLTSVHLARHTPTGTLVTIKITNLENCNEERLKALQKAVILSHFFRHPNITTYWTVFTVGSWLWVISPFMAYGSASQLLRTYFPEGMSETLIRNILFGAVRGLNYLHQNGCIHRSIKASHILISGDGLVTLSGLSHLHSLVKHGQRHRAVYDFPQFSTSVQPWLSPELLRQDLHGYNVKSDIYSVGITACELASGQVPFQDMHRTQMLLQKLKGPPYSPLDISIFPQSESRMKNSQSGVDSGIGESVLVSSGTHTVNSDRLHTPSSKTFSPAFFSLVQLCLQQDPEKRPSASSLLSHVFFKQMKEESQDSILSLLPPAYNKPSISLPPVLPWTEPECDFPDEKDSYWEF
In short: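 HeLa cell lysates (5 mg/mL total protein) were preincubated with inhibitor at 0, 0.8, 2, 10 or 50 μM for 15 min. ATP or ADP acylphosphate probe was then added (5 μM final) for 10 min, and reactions were stopped with urea. Up to four fragment ions per kinase probe-peptide were quantified by targeted MS. % inhibition was taken relative to untreated lysate. Run in duplicate.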

[7] = Inhibition of MSK1/2 in human HeLa cells lysate at 10 uM pre incubated for 15 mins followed by ADP acyl phosphate probe addition and measured after 10 mins by LC-MS/MS analysis relative to control; settings: 25 min, condition cancer
[8] = biological target: Ribosomal protein S6 kinase alpha-5 (Homo sapiens, UniProt O75582); assay: Inhibition of MSK1 domain 1 in human HeLa cells lysate at 2 uM pre incubated for 15 mins followed by ADP acyl phosphate probe addition and measured after 10 mins by LC-MS/MS analysis relative to control; type: subcellular; settings: time 25.0 min
Ribosomal protein S6 kinase alpha-5, sequence (O75582 whole entry, looked up, the tested form may be a part, canonical isoform): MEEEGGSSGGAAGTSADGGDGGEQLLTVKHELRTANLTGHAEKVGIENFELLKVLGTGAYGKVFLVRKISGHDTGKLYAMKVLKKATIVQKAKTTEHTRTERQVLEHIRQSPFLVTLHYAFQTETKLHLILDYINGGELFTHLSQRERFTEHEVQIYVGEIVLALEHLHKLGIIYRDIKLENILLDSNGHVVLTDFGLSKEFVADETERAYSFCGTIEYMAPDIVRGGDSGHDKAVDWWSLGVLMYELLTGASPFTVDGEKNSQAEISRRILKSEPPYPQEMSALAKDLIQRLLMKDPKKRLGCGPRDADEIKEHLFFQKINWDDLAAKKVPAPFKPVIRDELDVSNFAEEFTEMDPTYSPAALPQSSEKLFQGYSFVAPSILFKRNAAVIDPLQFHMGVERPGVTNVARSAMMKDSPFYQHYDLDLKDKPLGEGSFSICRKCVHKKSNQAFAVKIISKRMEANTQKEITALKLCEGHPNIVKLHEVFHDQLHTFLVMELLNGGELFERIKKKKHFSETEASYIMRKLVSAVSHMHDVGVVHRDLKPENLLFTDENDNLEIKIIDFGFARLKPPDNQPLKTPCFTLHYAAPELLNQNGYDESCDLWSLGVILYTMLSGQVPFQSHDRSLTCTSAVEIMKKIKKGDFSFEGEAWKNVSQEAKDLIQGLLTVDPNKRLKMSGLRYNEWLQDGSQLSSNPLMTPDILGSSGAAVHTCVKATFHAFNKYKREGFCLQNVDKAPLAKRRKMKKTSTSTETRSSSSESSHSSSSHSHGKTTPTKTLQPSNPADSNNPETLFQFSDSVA

[9] = biological target: Casein kinase I isoform alpha (Homo sapiens, UniProt P48729); assay: Inhibition of CK1alpha in human HeLa cells lysate at 10 uM pre incubated for 15 mins followed by ATP acyl phosphate probe addition and measured after 10 mins by LC-MS/MS analysis relative to control; type: subcellular; settings: time 25.0 min
Casein kinase I isoform alpha, sequence (P48729 2-337 limits assumed): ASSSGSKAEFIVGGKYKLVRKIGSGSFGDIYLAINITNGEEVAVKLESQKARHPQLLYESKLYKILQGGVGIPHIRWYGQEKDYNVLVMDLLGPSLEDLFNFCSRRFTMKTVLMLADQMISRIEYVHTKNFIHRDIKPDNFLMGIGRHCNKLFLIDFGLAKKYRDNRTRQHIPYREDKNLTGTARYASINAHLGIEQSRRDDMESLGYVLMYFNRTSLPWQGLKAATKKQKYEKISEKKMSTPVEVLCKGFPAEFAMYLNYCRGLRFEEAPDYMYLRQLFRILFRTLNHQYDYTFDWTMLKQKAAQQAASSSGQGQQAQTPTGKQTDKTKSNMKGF

[10] = biological target: Serine/threonine-protein kinase 24 (Homo sapiens, UniProt Q9Y6E0); assay: Inhibition of MST3 in human HeLa cells lysate at 10 uM pre incubated for 15 mins followed by ATP acyl phosphate probe addition and measured after 10 mins by LC-MS/MS analysis relative to control; type: subcellular; settings: time 25.0 min
Serine/threonine-protein kinase 24, sequence (Q9Y6E0 whole entry, looked up): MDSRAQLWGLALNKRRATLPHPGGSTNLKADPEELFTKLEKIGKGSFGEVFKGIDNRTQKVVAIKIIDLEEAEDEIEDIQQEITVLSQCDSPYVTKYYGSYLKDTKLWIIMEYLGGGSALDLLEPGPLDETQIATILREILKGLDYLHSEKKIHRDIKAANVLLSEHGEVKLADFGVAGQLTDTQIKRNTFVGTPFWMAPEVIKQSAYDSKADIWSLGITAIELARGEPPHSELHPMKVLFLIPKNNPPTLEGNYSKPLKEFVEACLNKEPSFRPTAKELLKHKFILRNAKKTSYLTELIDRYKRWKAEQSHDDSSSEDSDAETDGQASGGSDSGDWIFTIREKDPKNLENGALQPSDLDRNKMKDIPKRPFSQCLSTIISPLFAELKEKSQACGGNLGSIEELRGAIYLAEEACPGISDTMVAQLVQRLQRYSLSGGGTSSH

[11] = biological target: T2, Serine/threonine-protein kinase Chk1 (Homo sapiens) (UniProt O14757); assay: Inhibition of CHK1 in human HeLa cells lysate at 2 uM pre incubated for 15 mins followed by ATP acyl phosphate probe addition and measured after 10 mins by LC-MS/MS analysis relative to control; type: subcellular; settings: time 25.0 min
T2 sequence (whole entry): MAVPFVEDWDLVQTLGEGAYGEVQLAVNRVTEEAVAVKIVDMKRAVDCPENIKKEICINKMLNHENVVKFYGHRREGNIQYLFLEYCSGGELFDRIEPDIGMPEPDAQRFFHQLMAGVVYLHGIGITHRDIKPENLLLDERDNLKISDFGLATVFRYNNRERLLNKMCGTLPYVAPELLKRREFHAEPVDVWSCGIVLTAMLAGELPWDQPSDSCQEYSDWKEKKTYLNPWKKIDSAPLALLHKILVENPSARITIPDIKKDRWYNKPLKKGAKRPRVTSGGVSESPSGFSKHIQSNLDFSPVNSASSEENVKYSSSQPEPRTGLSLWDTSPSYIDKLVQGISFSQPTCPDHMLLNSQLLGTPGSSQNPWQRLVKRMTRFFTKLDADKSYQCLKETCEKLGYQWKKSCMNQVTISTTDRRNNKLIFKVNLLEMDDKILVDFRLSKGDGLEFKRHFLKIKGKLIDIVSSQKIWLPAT

Lewis lung carcinoma = assay: Antitumor activity against mouse LL2 cells allografted in C57Bl/6 mouse assessed as reduction tumor growth at 50 mg/kg, ip administered on day 7 post implantation measured after 17 days; type: functional, organism-based; settings: time 10.0 day
In short: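 LL/2 cells (1×10^6, in DMEM) were injected s.c. into the right flank of 6-week-old C57Bl/6 mice on day 0. Dosing was 50 mg/kg i.p. twice daily, starting on day 1, 7 or 10 and continuing to day 17; controls received carrier. 6 mice per treated group. Tumors were measured every 2–3 days.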

HeLa = assay: Antitumor activity against human HeLa cells xenografted in NOD/SCID mouse assessed as decrease in BrdU incorporation in cell nuclei in tumor at 50 mg/kg, ip by fluorescence microscopic analysis; type: functional, organism-based
In short: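 HeLa or LL/2 tumor sections from treated and control xenograft mice were stained with anti-BrdU antibody and DAPI and imaged by fluorescence microscopy. n = 6 mice, 9 slices.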

## CCOc1cc(N2CCC(O)CC2)ccc1Nc1ncc2c(n1)N(C)c1ccccc1C(=O)N2C
[1]
  IC50: > 50 µM
Activated CDC42 kinase 1
  IC50: 18 µM
[2]
  IC50: > 50 µM
Focal adhesion kinase 1
  inhibition: 58.1%
[3]
  inhibition: 20.9%
[4]
  MRT: 2.2 h
[5]
  inhibition: 5.4%
[6]
  inhibition: -9.5%
[7]
  inhibition at 10 µM: 37.4%
[8]
  inhibition: 21.5%
[9]
  inhibition: -7.9%
[10]
  inhibition: -7.7%
[11]
  inhibition: 5.4%
Lewis lung carcinoma
  Activity: Active
HeLa
  Activity: Active
